# In ChEMBL document CHEMBL1135643, “Synthesis and biological activity of strongly fluorescent tricyclic analogues of acyclovir and ganciclovir” (2002):
# Test: Minimum inhibitory concentration against Herpes simplex Virus-2(G)
# Format: functional
# Settings: Human alphaherpesvirus 1
# Summary of the method: (§1)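 Confluent E6SM fibroblast monolayers were infected with 100 CCID50 of virus (1 CCID50 infects 50% of inoculated cultures). After 1 h adsorption, residual virus was removed and cultures were incubated with 2- to 5-fold serial dilutions of compound. Inhibition of virus-induced cytopathicity was scored once the virus-infected controls reached full CPE (day 3 post-infection).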
row,MIC [µM],SMILES
1,0.601,CC(=O)Oc1ccc(-c2cn3c(O)c4ncn(COCCO)c4nc3n2)cc1

# Same assay, conditions: Human alphaherpesvirus 2
row,MIC [µM],SMILES
1,97,CC(=O)Oc1ccc(-c2cn3c(O)c4ncn(COC(CO)CO)c4nc3n2)cc1
2,8.4,CC(=O)Nc1ccc(-c2cn3c(O)c4ncn(COCCO)c4nc3n2)cc1
3,15,NC(=O)Nc1ccc(-c2cn3c(O)c4ncn(COCCO)c4nc3n2)cc1
4,0.116,CC(C)C(=O)Oc1ccc(-c2cn3c(O)c4ncn(COC(CO)CO)c4nc3n2)cc1
5,4.4,CC(C)C(=O)Nc1ccc(-c2cn3c(O)c4ncn(COCCO)c4nc3n2)cc1
6,0.675,OCCOCn1cnc2c(O)n3cc(-c4ccc(O)cc4)nc3nc21
7,0.06,Nc1nc2c(ncn2COC(CO)CO)c(=O)[nH]1 [GANCICLOVIR]
8,0.417,O=C(Oc1ccccc1)Oc1ccc(-c2cn3c(O)c4ncn(COC(CO)CO)c4nc3n2)cc1
9,0.96,OCC(CO)OCn1cnc2c(O)n3cc(-c4ccc(O)cc4)nc3nc21
10,0.242,Nc1nc2c(ncn2COCCO)c(=O)[nH]1 [ACYCLOVIR]
11,0.83,O=C(Oc1ccccc1)Oc1ccc(-c2cn3c(O)c4ncn(COCCO)c4nc3n2)cc1
12,0.622,CC(C)C(=O)Oc1ccc(-c2cn3c(O)c4ncn(COCCO)c4nc3n2)cc1

row,SMILES,MIC [µM]
1,O=C(Nc1ccc(-c2cn3c(O)c4ncn(COCCO)c4nc3n2)cc1)Oc1ccccc1,2.5

# Test: Minimum inhibitory concentration against Herpes simplex Virus-1 (KOS) (ACV)
# Format: functional
# Settings: Human alphaherpesvirus 1
# Summary of the method: as §1
row,MIC [µM],SMILES
1,23,CC(=O)Oc1ccc(-c2cn3c(O)c4ncn(COC(CO)CO)c4nc3n2)cc1
2,25,CC(=O)Nc1ccc(-c2cn3c(O)c4ncn(COCCO)c4nc3n2)cc1
3,626,CC(=O)Oc1ccc(-c2cn3c(O)c4ncn(COCCO)c4nc3n2)cc1
4,126,NC(=O)Nc1ccc(-c2cn3c(O)c4ncn(COCCO)c4nc3n2)cc1
5,22,CC(C)C(=O)Oc1ccc(-c2cn3c(O)c4ncn(COC(CO)CO)c4nc3n2)cc1
6,780,CC(C)C(=O)Nc1ccc(-c2cn3c(O)c4ncn(COCCO)c4nc3n2)cc1
7,234,OCCOCn1cnc2c(O)n3cc(-c4ccc(O)cc4)nc3nc21
8,7.5,Nc1nc2c(ncn2COC(CO)CO)c(=O)[nH]1 [GANCICLOVIR]
9,19,O=C(Oc1ccccc1)Oc1ccc(-c2cn3c(O)c4ncn(COC(CO)CO)c4nc3n2)cc1
10,69,OCC(CO)OCn1cnc2c(O)n3cc(-c4ccc(O)cc4)nc3nc21
11,249,Nc1nc2c(ncn2COCCO)c(=O)[nH]1 [ACYCLOVIR]
12,694,O=C(Oc1ccccc1)Oc1ccc(-c2cn3c(O)c4ncn(COCCO)c4nc3n2)cc1
13,583,CC(C)C(=O)Oc1ccc(-c2cn3c(O)c4ncn(COCCO)c4nc3n2)cc1

row,SMILES,MIC [µM]
1,O=C(Nc1ccc(-c2cn3c(O)c4ncn(COCCO)c4nc3n2)cc1)Oc1ccccc1,174

# Test: Minimum inhibitory concentration against Herpes simplex Virus-1(KOS)
# Format: functional
# Settings: Human alphaherpesvirus 1
# Summary of the method: as §1
row,MIC [µM],SMILES
1,0.049,CC(=O)Oc1ccc(-c2cn3c(O)c4ncn(COC(CO)CO)c4nc3n2)cc1
2,6.7,CC(=O)Nc1ccc(-c2cn3c(O)c4ncn(COCCO)c4nc3n2)cc1
3,0.601,CC(=O)Oc1ccc(-c2cn3c(O)c4ncn(COCCO)c4nc3n2)cc1
4,15,NC(=O)Nc1ccc(-c2cn3c(O)c4ncn(COCCO)c4nc3n2)cc1
5,0.116,CC(C)C(=O)Oc1ccc(-c2cn3c(O)c4ncn(COC(CO)CO)c4nc3n2)cc1
6,2.8,CC(C)C(=O)Nc1ccc(-c2cn3c(O)c4ncn(COCCO)c4nc3n2)cc1
7,0.675,OCCOCn1cnc2c(O)n3cc(-c4ccc(O)cc4)nc3nc21
8,0.03,Nc1nc2c(ncn2COC(CO)CO)c(=O)[nH]1 [GANCICLOVIR]
9,0.008,O=C(Oc1ccccc1)Oc1ccc(-c2cn3c(O)c4ncn(COC(CO)CO)c4nc3n2)cc1
10,0.041,OCC(CO)OCn1cnc2c(O)n3cc(-c4ccc(O)cc4)nc3nc21
11,0.341,Nc1nc2c(ncn2COCCO)c(=O)[nH]1 [ACYCLOVIR]
12,0.832,O=C(Oc1ccccc1)Oc1ccc(-c2cn3c(O)c4ncn(COCCO)c4nc3n2)cc1
13,0.56,CC(C)C(=O)Oc1ccc(-c2cn3c(O)c4ncn(COCCO)c4nc3n2)cc1

row,SMILES,MIC [µM]
1,O=C(Nc1ccc(-c2cn3c(O)c4ncn(COCCO)c4nc3n2)cc1)Oc1ccccc1,1.1

# Test: Minimum inhibitory concentration against Herpes simplex Virus-1(F)
# Format: functional
# Settings: Human alphaherpesvirus 1
# Summary of the method: as §1
row,MIC [µM],SMILES
1,0.062,CC(=O)Oc1ccc(-c2cn3c(O)c4ncn(COC(CO)CO)c4nc3n2)cc1
2,5,CC(=O)Nc1ccc(-c2cn3c(O)c4ncn(COCCO)c4nc3n2)cc1
3,0.2,CC(=O)Oc1ccc(-c2cn3c(O)c4ncn(COCCO)c4nc3n2)cc1
4,5,NC(=O)Nc1ccc(-c2cn3c(O)c4ncn(COCCO)c4nc3n2)cc1
5,0.035,CC(C)C(=O)Oc1ccc(-c2cn3c(O)c4ncn(COC(CO)CO)c4nc3n2)cc1
6,4.7,CC(C)C(=O)Nc1ccc(-c2cn3c(O)c4ncn(COCCO)c4nc3n2)cc1
7,0.225,OCCOCn1cnc2c(O)n3cc(-c4ccc(O)cc4)nc3nc21
8,0.045,Nc1nc2c(ncn2COC(CO)CO)c(=O)[nH]1 [GANCICLOVIR]
9,0.031,O=C(Oc1ccccc1)Oc1ccc(-c2cn3c(O)c4ncn(COC(CO)CO)c4nc3n2)cc1
10,0.041,OCC(CO)OCn1cnc2c(O)n3cc(-c4ccc(O)cc4)nc3nc21
11,0.341,Nc1nc2c(ncn2COCCO)c(=O)[nH]1 [ACYCLOVIR]
12,0.166,O=C(Oc1ccccc1)Oc1ccc(-c2cn3c(O)c4ncn(COCCO)c4nc3n2)cc1
13,0.311,CC(C)C(=O)Oc1ccc(-c2cn3c(O)c4ncn(COCCO)c4nc3n2)cc1

row,SMILES,MIC [µM]
1,O=C(Nc1ccc(-c2cn3c(O)c4ncn(COCCO)c4nc3n2)cc1)Oc1ccccc1,0.834

# Test: Minimum inhibitory concentration against Herpes simplex Virus-2(Lyons)
# Format: functional
# Settings: Human alphaherpesvirus 2
# Summary of the method: as §1
row,MIC [µM],SMILES
1,0.186,CC(=O)Oc1ccc(-c2cn3c(O)c4ncn(COC(CO)CO)c4nc3n2)cc1
2,25,CC(=O)Nc1ccc(-c2cn3c(O)c4ncn(COCCO)c4nc3n2)cc1
3,0.2,CC(=O)Oc1ccc(-c2cn3c(O)c4ncn(COCCO)c4nc3n2)cc1
4,8.3,NC(=O)Nc1ccc(-c2cn3c(O)c4ncn(COCCO)c4nc3n2)cc1
5,0.174,CC(C)C(=O)Oc1ccc(-c2cn3c(O)c4ncn(COC(CO)CO)c4nc3n2)cc1
6,4.7,CC(C)C(=O)Nc1ccc(-c2cn3c(O)c4ncn(COCCO)c4nc3n2)cc1
7,0.225,OCCOCn1cnc2c(O)n3cc(-c4ccc(O)cc4)nc3nc21
8,0.045,Nc1nc2c(ncn2COC(CO)CO)c(=O)[nH]1 [GANCICLOVIR]
9,0.156,O=C(Oc1ccccc1)Oc1ccc(-c2cn3c(O)c4ncn(COC(CO)CO)c4nc3n2)cc1
10,0.207,OCC(CO)OCn1cnc2c(O)n3cc(-c4ccc(O)cc4)nc3nc21
11,1,Nc1nc2c(ncn2COCCO)c(=O)[nH]1 [ACYCLOVIR]
12,0.832,O=C(Oc1ccccc1)Oc1ccc(-c2cn3c(O)c4ncn(COCCO)c4nc3n2)cc1
13,0.933,CC(C)C(=O)Oc1ccc(-c2cn3c(O)c4ncn(COCCO)c4nc3n2)cc1

row,SMILES,MIC [µM]
1,O=C(Nc1ccc(-c2cn3c(O)c4ncn(COCCO)c4nc3n2)cc1)Oc1ccccc1,1.4

# Test: Minimum cytotoxic concentration in E6SM fibroblast cells
# Format: functional
# Settings: Homo sapiens, read-out: Min cytotoxic concentration
row,SMILES,MCC [µM]
1,CC(=O)Oc1ccc(-c2cn3c(O)c4ncn(COC(CO)CO)c4nc3n2)cc1,968
2,CC(=O)Nc1ccc(-c2cn3c(O)c4ncn(COCCO)c4nc3n2)cc1,126
3,CC(=O)Oc1ccc(-c2cn3c(O)c4ncn(COCCO)c4nc3n2)cc1,1040
4,NC(=O)Nc1ccc(-c2cn3c(O)c4ncn(COCCO)c4nc3n2)cc1,209
5,CC(C)C(=O)Oc1ccc(-c2cn3c(O)c4ncn(COC(CO)CO)c4nc3n2)cc1,906
6,CC(C)C(=O)Nc1ccc(-c2cn3c(O)c4ncn(COCCO)c4nc3n2)cc1,975
7,OCCOCn1cnc2c(O)n3cc(-c4ccc(O)cc4)nc3nc21,703
8,Nc1nc2c(ncn2COC(CO)CO)c(=O)[nH]1 [GANCICLOVIR],392
9,O=C(Oc1ccccc1)Oc1ccc(-c2cn3c(O)c4ncn(COC(CO)CO)c4nc3n2)cc1,814
10,OCC(CO)OCn1cnc2c(O)n3cc(-c4ccc(O)cc4)nc3nc21,1080
11,Nc1nc2c(ncn2COCCO)c(=O)[nH]1 [ACYCLOVIR],1780
12,O=C(Oc1ccccc1)Oc1ccc(-c2cn3c(O)c4ncn(COCCO)c4nc3n2)cc1,867
13,O=C(Nc1ccc(-c2cn3c(O)c4ncn(COCCO)c4nc3n2)cc1)Oc1ccccc1,869
14,CC(C)C(=O)Oc1ccc(-c2cn3c(O)c4ncn(COCCO)c4nc3n2)cc1,972

# Test: Minimum inhibitory concentration against Herpes simplex Virus-2(196)
# Format: functional
# Settings: Human alphaherpesvirus 2
# Summary of the method: as §1
row,MIC [µM],SMILES
1,0.186,CC(=O)Oc1ccc(-c2cn3c(O)c4ncn(COC(CO)CO)c4nc3n2)cc1
2,25,CC(=O)Nc1ccc(-c2cn3c(O)c4ncn(COCCO)c4nc3n2)cc1
3,0.2,CC(=O)Oc1ccc(-c2cn3c(O)c4ncn(COCCO)c4nc3n2)cc1
4,8.3,NC(=O)Nc1ccc(-c2cn3c(O)c4ncn(COCCO)c4nc3n2)cc1
5,0.87,CC(C)C(=O)Oc1ccc(-c2cn3c(O)c4ncn(COC(CO)CO)c4nc3n2)cc1
6,4.7,CC(C)C(=O)Nc1ccc(-c2cn3c(O)c4ncn(COCCO)c4nc3n2)cc1
7,0.375,OCCOCn1cnc2c(O)n3cc(-c4ccc(O)cc4)nc3nc21
8,0.1,Nc1nc2c(ncn2COC(CO)CO)c(=O)[nH]1 [GANCICLOVIR]
9,0.781,O=C(Oc1ccccc1)Oc1ccc(-c2cn3c(O)c4ncn(COC(CO)CO)c4nc3n2)cc1
10,0.207,OCC(CO)OCn1cnc2c(O)n3cc(-c4ccc(O)cc4)nc3nc21
11,1,Nc1nc2c(ncn2COCCO)c(=O)[nH]1 [ACYCLOVIR]
12,0.832,O=C(Oc1ccccc1)Oc1ccc(-c2cn3c(O)c4ncn(COCCO)c4nc3n2)cc1
13,0.933,CC(C)C(=O)Oc1ccc(-c2cn3c(O)c4ncn(COCCO)c4nc3n2)cc1

row,SMILES,MIC [µM]
1,O=C(Nc1ccc(-c2cn3c(O)c4ncn(COCCO)c4nc3n2)cc1)Oc1ccccc1,1.4

# Test: Minimum inhibitory concentration against Herpes simplex Virus-1 (McIntyre)
# Format: functional
# Settings: Human alphaherpesvirus 1
# Summary of the method: as §1
row,MIC [µM],SMILES
1,0.186,CC(=O)Oc1ccc(-c2cn3c(O)c4ncn(COC(CO)CO)c4nc3n2)cc1
2,25,CC(=O)Nc1ccc(-c2cn3c(O)c4ncn(COCCO)c4nc3n2)cc1
3,0.2,CC(=O)Oc1ccc(-c2cn3c(O)c4ncn(COCCO)c4nc3n2)cc1
4,5,NC(=O)Nc1ccc(-c2cn3c(O)c4ncn(COCCO)c4nc3n2)cc1
5,0.174,CC(C)C(=O)Oc1ccc(-c2cn3c(O)c4ncn(COC(CO)CO)c4nc3n2)cc1
6,4.7,CC(C)C(=O)Nc1ccc(-c2cn3c(O)c4ncn(COCCO)c4nc3n2)cc1
7,0.225,OCCOCn1cnc2c(O)n3cc(-c4ccc(O)cc4)nc3nc21
8,0.04,Nc1nc2c(ncn2COC(CO)CO)c(=O)[nH]1 [GANCICLOVIR]
9,0.781,O=C(Oc1ccccc1)Oc1ccc(-c2cn3c(O)c4ncn(COC(CO)CO)c4nc3n2)cc1
10,0.207,OCC(CO)OCn1cnc2c(O)n3cc(-c4ccc(O)cc4)nc3nc21
11,0.341,Nc1nc2c(ncn2COCCO)c(=O)[nH]1 [ACYCLOVIR]
12,0.166,O=C(Oc1ccccc1)Oc1ccc(-c2cn3c(O)c4ncn(COCCO)c4nc3n2)cc1
13,0.187,CC(C)C(=O)Oc1ccc(-c2cn3c(O)c4ncn(COCCO)c4nc3n2)cc1

row,SMILES,MIC [µM]
1,O=C(Nc1ccc(-c2cn3c(O)c4ncn(COCCO)c4nc3n2)cc1)Oc1ccccc1,0.834
